Experimental data: ChEMBL document CHEMBL1122319, “Substituted (2-phenoxyphenyl)acetic acids with antiinflammatory activity. 1” (J Med Chem, 1983)

Key:
Assay type in all cases: functional
Rattus norvegicus [1] = organism: Rattus norvegicus; test: (§1) Potency relative to [2-(2,4-Dichloro-phenoxy)-phenyl]-acetic acid in rat adjuvant arthritis test
Rattus norvegicus [2] = test: Reduction in paw swelling at 100 mg/kg po dose in rat using adjuvant arthritis test.
Rattus norvegicus [3] = test: Reduction in paw swelling at 100 mg/kg po dose in rat using adjuvant arthritis test; value is +10 indicates exacerbation of paw swelling.
Rattus norvegicus [4] = test: Reduction in paw swelling at 100 mg/kg po dose in rat using adjuvant arthritis test; value is +23 indicates exacerbation of paw swelling.
Rattus norvegicus [5] = test: Reduction in paw swelling at 100 mg/kg po dose in rat using adjuvant arthritis test; value is +8 indicates exacerbation of paw swelling.
Rattus norvegicus [6] = test: Reduction in paw swelling at 100 mg/kg po dose in rat using adjuvant arthritis test; value is +14 indicates exacerbation of paw swelling.
Rattus norvegicus [7] = organism: Rattus norvegicus; test: Minimum ulcerogenic dose(MUD) of the compound.
Rattus norvegicus [8] = organism: Rattus norvegicus; test: Minimum ulcerogenic dose(MUD) of the compound;Value ranges from (400-800)
Rattus norvegicus [9] = test: Reduction in paw swelling at 100 mg/kg po dose in rat using adjuvant arthritis test; value is +6 indicates exacerbation of paw swelling.
Rattus norvegicus [10] = test: Reduction in paw swelling at 100 mg/kg po dose in rat using adjuvant arthritis test; value is +12 indicates exacerbation of paw swelling.
Rattus norvegicus [11] = test: Reduction in paw swelling at 100 mg/kg po dose in rat using adjuvant arthritis test; value is +9 indicates exacerbation of paw swelling.
Rattus norvegicus [12] = organism: Rattus norvegicus; test: as §1; remark: listed apart in the source
Method in brief: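 Established (therapeutic) adjuvant arthritis test in rats: the drug was given after arthritis had fully developed. Relative potency against the reference standard was derived from a three-dose-level assay based on paw volume changes.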

Rattus norvegicus [13] = test: Reduction in paw swelling at 100 mg/kg po dose in rat using adjuvant arthritis test; value is +1 indicates exacerbation of paw swelling.
Rattus norvegicus [14] = test: Reduction in paw swelling at 100 mg/kg po dose in rat using adjuvant arthritis test; value is +3 indicates exacerbation of paw swelling.
Rattus norvegicus [15] = test: Reduction in paw swelling at 100 mg/kg po dose in rat using adjuvant arthritis test; value is +7 indicates exacerbation of paw swelling.
Rattus norvegicus [16] = test: Reduction in paw swelling at 100 mg/kg po dose in rat using adjuvant arthritis test; value is +4 indicates exacerbation of paw swelling.
Rattus norvegicus [17] = test: Reduction in paw swelling at 100 mg/kg po dose in rat using adjuvant arthritis test; value is +13 indicates exacerbation of paw swelling.
Rattus norvegicus [18] = test: Reduction in paw swelling at 100 mg/kg po dose in rat using adjuvant arthritis test; value is +5 indicates exacerbation of paw swelling.
Rattus norvegicus [19] = test: Reduction in paw swelling at 100 mg/kg po dose in rat using adjuvant arthritis test; value is +20 indicates exacerbation of paw swelling.
Rattus norvegicus [20] = test: Reduction in paw swelling at 100 mg/kg po dose in rat using adjuvant arthritis test; value is +2 indicates exacerbation of paw swelling.

Row | Structure (SMILES) | Relative potency (Rattus norvegicus [1]) | Reduction (Rattus norvegicus [2]) | also measured
1 | CCCCCc1ccc(Oc2ccc(C)cc2CC(=O)O)c(Cl)c1 | 0.3 | 23 | –
2 | COc1cccc(Oc2ccc(C)cc2CC(=O)O)c1 | – | – | Reduction (Rattus norvegicus [3]): 10
3 | CCc1cc(Cl)ccc1Oc1ccc(C)cc1CC(=O)O | 0.4 | 17 | –
4 | Cc1ccc(Oc2ccc(Cl)cc2)c(CC(=O)O)c1 | 0.7 | 9 | –
5 | OCCc1ccccc1Oc1ccc(Cl)cc1Cl | 0.7 | 32 | –
6 | Cc1ccc(Oc2c(Cl)cccc2CC(=O)O)c(Cl)c1 | – | – | Reduction (Rattus norvegicus [4]): 23
7 | CCCCc1ccc(Oc2ccc(C)cc2CC(=O)O)c(Cl)c1 | 0.9 | 25 | –
8 | NC(=O)Cc1ccccc1Oc1ccc(Cl)cc1Cl | 1.3 | 33 | –
9 | CCCCc1ccc(Oc2ccc(C)cc2Cl)c(CC(=O)O)c1 | – | – | Reduction (Rattus norvegicus [5]): 8
10 | Cc1ccc(Oc2cc(C)c(C)cc2CC(=O)O)c(Cl)c1 | – | – | Reduction (Rattus norvegicus [6]): 14
11 | CCc1ccc(Oc2ccc(C)cc2CC(=O)O)c(Cl)c1 | 1.1 | 40 | MUD (Rattus norvegicus [7]): >800 mg/kg
12 | Cc1ccc(Oc2ccc(Cl)cc2Cl)c(CC(=O)O)c1 | 0.8 | 29 | –
13 | Cc1ccc(Oc2ccc(C(C)(C)C)cc2Cl)c(CC(=O)O)c1 | 1.6 | 34 | MUD (Rattus norvegicus [7]): >500 mg/kg
14 | CCC(C)c1ccc(Oc2ccc(C)cc2CC(=O)O)c(Cl)c1 (stereo not drawn) | 3 | 42 | MUD (Rattus norvegicus [8]): 800 mg/kg
15 | COc1ccc(Oc2ccc(C)cc2Cl)c(CC(=O)O)c1 | – | – | Reduction (Rattus norvegicus [9]): 6
16 | Cc1ccc(Oc2cc(Cl)ccc2C)c(CC(=O)O)c1 | 0.2 | 15 | –
17 | COc1ccccc1Oc1ccccc1CC(=O)O | 0.7 | 38 | –
18 | COc1cc(Oc2ccc(C)cc2Cl)c(CC(=O)O)cc1C | – | – | Reduction (Rattus norvegicus [10]): 12
19 | Cc1ccc(Oc2cccc(O)c2CC(=O)O)c(Cl)c1 | – | – | Reduction (Rattus norvegicus [11]): 9
20 | CCc1ccc(Oc2ccccc2CC(=O)O)c(Cl)c1 | 0.7 | 32 | –

Row | Structure (SMILES) | Relative potency (Rattus norvegicus [1]) | Reduction (Rattus norvegicus [2]) | also measured
21 | O=C(Cc1ccccc1Oc1ccc(Cl)cc1Cl)NO | – | 28% | Relative potency (Rattus norvegicus [12]): 1
22 | Cc1ccc(Oc2cc(C)cc(C)c2C)c(CC(=O)O)c1 | 0.1 | 11 | –
23 | Cc1ccc(Oc2cc(C)ccc2CC(=O)O)c(Cl)c1 | – | – | Reduction (Rattus norvegicus [13]): 1
24 | Cc1ccc(Oc2cc(C(F)(F)F)cc(C(F)(F)F)c2)c(CC(=O)O)c1 | – | – | Reduction (Rattus norvegicus [3]): 10
25 | Cc1ccc(Oc2cc(C)c(Cl)cc2CC(=O)O)c(Cl)c1 | – | – | Reduction (Rattus norvegicus [6]): 14
26 | Cc1ccc(Oc2cccc(O)c2)c(CC(=O)O)c1 | – | – | Reduction (Rattus norvegicus [14]): 3
27 | COc1ccc(CC(=O)O)c(Oc2ccc(C)cc2Cl)c1 | – | – | Reduction (Rattus norvegicus [6]): 14
28 | Cc1ccc(Oc2c(C)cc(Cl)cc2Cl)c(CC(=O)O)c1 | 0.3 | 23 | –
29 | Cc1ccc(Oc2cc(Cl)c(C)cc2CC(=O)O)c(Cl)c1 | – | – | Reduction (Rattus norvegicus [15]): 7
30 | Cc1cc(Oc2ccccc2CC(=O)O)c(Cl)c(C)c1Cl | 1.2 | 34 | –
31 | Nc1cc(Cl)ccc1Oc1ccccc1CC(=O)O | – | – | Reduction (Rattus norvegicus [16]): 4
32 | CCCCCCCCCCCCc1ccc(Oc2ccc(C)cc2CC(=O)O)c(Cl)c1 | 0.3 | 26% | –
33 | O=C(O)/C=C/c1ccccc1Oc1ccc(Cl)cc1Cl | – | – | Reduction (Rattus norvegicus [5]): 8
34 | CCc1ccc(Oc2ccc(C)cc2Cl)c(CC(=O)O)c1 | – | – | Reduction (Rattus norvegicus [17]): 13
35 | Cc1ccc(Oc2cc(C)c(C)cc2Cl)c(CC(=O)O)c1 | 0.4 | 46 | –
36 | Nc1ccc(Oc2ccccc2CC(=O)O)c(Cl)c1 | – | – | Reduction (Rattus norvegicus [18]): 5
37 | Cc1ccc(Oc2cc(O)ccc2CC(=O)O)c(Cl)c1 | – | – | Reduction (Rattus norvegicus [19]): 20
38 | Cc1ccc(Oc2ccc(C3CCCCC3)cc2Cl)c(CC(=O)O)c1 | – | – | Reduction (Rattus norvegicus [20]): 2
39 | O=C(O)Cc1ccccc1Oc1ccc(Cl)cc1Cl [FENCLOFENAC] | 1 | 36 | MUD (Rattus norvegicus [8]): 800 mg/kg
